Only some compounds are listed: those with a hit (about 1.9% of all), similar ones and a draw of the others.
Rev-erbA mod: Rev-erb alpha (human) modulation. Rev-erbα–FITC-DNA binding, fluorescence polarization, 90 min. hit rate 0.79% among 370,000. AID 1259318. activity, % at 10 µM. P20393;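 active = activity above about 14%, limit read from the data; passing the limit was not always enough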;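 also: 0% = DMSO wells with 35 nM protein and 100% = DMSO wells with 750 nM protein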
Target sequence (P20393 whole entry, looked up): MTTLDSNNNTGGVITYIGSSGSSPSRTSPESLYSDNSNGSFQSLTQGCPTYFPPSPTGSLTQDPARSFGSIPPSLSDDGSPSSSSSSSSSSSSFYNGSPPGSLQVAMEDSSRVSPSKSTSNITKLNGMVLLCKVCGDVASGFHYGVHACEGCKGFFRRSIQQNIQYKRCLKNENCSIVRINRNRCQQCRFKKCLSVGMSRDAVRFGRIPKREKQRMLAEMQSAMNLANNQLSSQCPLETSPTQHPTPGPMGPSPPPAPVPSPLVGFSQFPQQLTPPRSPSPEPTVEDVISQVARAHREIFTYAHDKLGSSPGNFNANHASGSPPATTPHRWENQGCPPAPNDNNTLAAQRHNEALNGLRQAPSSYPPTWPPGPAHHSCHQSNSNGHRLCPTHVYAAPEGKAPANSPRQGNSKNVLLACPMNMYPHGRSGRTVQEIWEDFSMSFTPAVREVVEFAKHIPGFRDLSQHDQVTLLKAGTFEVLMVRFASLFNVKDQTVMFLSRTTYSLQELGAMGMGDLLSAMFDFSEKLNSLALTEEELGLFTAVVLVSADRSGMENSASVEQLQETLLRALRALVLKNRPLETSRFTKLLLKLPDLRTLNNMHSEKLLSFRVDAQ
MT1-MMP act inh: blocks activation of human MT1-MMP | hit rate 0.061% among 360,000 | AID 651647 | GFP/RFP ratio change, % at 20 µM | HT1080 RFP-PRO-GFP cells, GFP/RFP ratio fluorescence, overnight; percent of plate control window, DMSO zero;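 active = GFP/RFP ratio change of at least 30% with cell ATP level not reduced by more than half and red fluorescence within 50% of control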
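Assay system: HT1080 RFP-PRO-GFP cells | Dosing: 20 µM single dose, 1% DMSO | Incubation: Cells overnight before dosing, compound overnight, 37 °C, 5% CO2 | Evaluation: GFP/RFP fluorescence ratio | Control set: DMSO-only wells and HT1080 RFP-L50D-GFP cell wells as references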
PG9 Ab binder: binds the HIV-1 gp120 antibody PG9; TR-FRET gp120-PG9 antibody binding; inhibition, % at 6.7 µM; hit rate 0.43% among 360,000; AID 624416; in the data active = inhibition above about 8.5%
NR2E3 ag-1: activates human photoreceptor nuclear receptor NR2E3; Q9Y5X4; GST-NR2E3/biotin-RetCOR TR-FRET, 1536-well; inhibition of corepressor binding, % at 4.78 µM; hit rate 0.12% among 320,000; AID 2300;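 active = percent inhibition above the cutoff of mean plus 3 SD of all tested compounds, set per screening campaign, cut at about 20% in these data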;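 also: 0% = DMSO wells and 100% = biotin wells as full block of FRET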
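Assay system: NR2E3–RetCOR corepressor complex. Quantity: 1.35 nM GST-NR2E3. Buffer or medium: pH 7.5 Tris-based buffer. Reagent: biotinylated RetCOR corepressor at 7 nM final. Schedule: 5 h at 4 °C. Detection: TR-FRET, emission read at 617 and 671 nm. Replicates: one well per compound, singlicate testing.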
NR2E3 ag-2: agonists of human NR2E3 nuclear receptor; CHO-S Gal4-NCOR/VP16-NR2E3 two-hybrid, luciferase; hit rate 0.35% among 360,000; Q9Y5X4; inhibition of corepressor binding, % at 3.98 µM; AID 602229;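 active = inhibition above the mean of all tested compounds plus 3 SD, cut at about 70% in these data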;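 also: 0% = DMSO with NR2E3 transfected cells and 100% = cells lacking NR2E3 construct; higher means lower luciferase signal from less NR2E3 corepressor binding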
SKN-1 inh: blocks SKN-1 activity in C. elegans. inhibition, % at 21.8 µM. hit rate 0.49% among 360,000. C. elegans VP596 Pgst-4::GFP/RFP ratio, acrylamide-induced, 24 h;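 active = interference check ratio from 0.5 to 1.5 plus GFP to RFP signal ratio inhibition reaching or exceeding a fixed threshold, cut at about 30% in these data, passing the limit was not always enough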
NR2E3 ag confirm: confirmation of human NR2E3 nuclear receptor agonists | activation (reported as inhibition), % at 3.98 µM | cell-free NR2E3 corepressor release, TR-FRET, 5 h | shares compounds with NR2E3 ag-1 | hit rate 39% among 360; in the data active = activation above about 20%
PPARg-NCOR2 ctr: PPARg-NCOR2 interaction agonism, NR2E3 counter-screen; shares compounds with NR2E3 ag-1; hit rate 45% among 360; inhibition, % at 3.98 µM; TR-FRET PPARg-NCOR2 coregulator interaction, biochemical; in the data active = inhibition above about 20%;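 also: 0% = DMSO vehicle and 100% = wells without protein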
* hit, by the source's call; . = no result given.

SMILES	Rev-erbA mod	MT1-MMP act inh	PG9 Ab binder	NR2E3 ag-1	NR2E3 ag-2	SKN-1 inh	others
Cc1ccccc1NC(=O)c1sc2nc(N3CCOCC3)c3c(c2c1N)CCCC3	3	0	5	23*	-89	-7	NR2E3 ag confirm=-10;PPARg-NCOR2 ctr=3
CCOc1ccc(/C(O)=C2/C(=O)C(=O)N(CCOCCO)C2c2ccc(F)cc2)cc1 (stereo not given)	0	-1	8	20*	13	-5	NR2E3 ag confirm=14;PPARg-NCOR2 ctr=7
Nc1ncnc2c1ncn2[C@@H]1O[C@H](CO)[C@H](O)C1O (stereo not given in full)	3	.	.	.	.	.
[O-][n+]1ccccc1SSc1cccc[n+]1[O-]	0	.	.	.	.	.
CSc1ccc(Cl)c(C(=O)NCc2ccco2)c1	0	4	-2	1	15	41*
COC(=O)c1c(Cl)c2n3ccccc3c(C)c(-c3ccccc3)c-2c1C(=O)OC	3	-25	6	61*	-1	25	NR2E3 ag confirm=69*;PPARg-NCOR2 ctr=70*
CSc1nnc(-c2ccc(Cl)cc2Cl)o1	2	6	-1	4	-56	20
C=CCN1C(=O)[C@@H](CC(=O)N2CCSCC2)[C@]2(C(=O)OCC)CCCCC/C=C/12	-3	.	.	.	.	.
Nc1c(C(=O)NCCc2ccccc2)sc2nc(N3CCOCC3)c3c(c12)CCCC3	-4	1	7	27*	0	15	NR2E3 ag confirm=3;PPARg-NCOR2 ctr=3
CCCCS(=O)(=O)N1C2=NC(C(=O)OCC)=C(C(=O)OCC)C3N(Cc4ccc(C#N)cc4)c4ccccc4[C@]23C[C@H]1C(=O)OC (stereo not given in full)	0	.	-1	.	.	.
O=C(NCc1ccncc1)c1csc([C@@H]2O[C@H](CO)[C@@H](O)[C@H]2O)n1	-2	-3	-2	.	-16	18
C[C@H]1/C=C/CC(=O)N[C@@H](c2ccccc2)[C@@H](C)/C=C/CC(=O)N[C@H]1c1ccccc1	7	.	.	.	.	.
N#Cc1cc2c(nc1SCC(=O)Nc1sc3c(c1C#N)CCC3)CCCCCC2	11	-8	1	-2	-4	26
O=C(Nc1ccc(Br)cc1Cl)c1cnccn1	-3	-5	-2	4	-22	61*
Cc1cccc(/C=C/C(=O)c2ccc(NC3=NCCCS3)cc2)c1	1	-10	-2	2	-50	60*
CCc1nnc(NC(=O)c2sc3nc4cc(C)ccc4cc3c2N)s1	-2	-185	-10	37*	-35	-2	NR2E3 ag confirm=-9;PPARg-NCOR2 ctr=-5
COC(=O)[C@]12C[C@H](CC(=O)N3CCCC3)C(=O)N(Cc3ccc4c(c3)OCO4)C1=C[C@H](COCc1ccccc1)O[C@@H]2C	1	.	-1	.	.	.
O=C(Cc1ccc(NC(=O)C2CCCN(C(=O)c3ccccc3)C2)cc1)Nc1cccc(C(=O)N2CCCCC2)c1 (stereo not given)	-3	.	2	.	.	.
CCOC(=O)Cc1csc(NC(=O)CSc2nc(-c3ccccc3)c(C#N)c(=O)[nH]2)n1	-1	-1	0	12	-8	5
COc1ccc(OC)c(C2C(C(=O)c3cc4ccccc4o3)=C(O)C(=O)N2c2cc(C)on2)c1 (stereo not given)	-5	11	6	24*	-28	-10	NR2E3 ag confirm=17;PPARg-NCOR2 ctr=11
Brc1ccc2[nH]c3c(c2c1)CCC3	6	6	-1	4	0	22
Cn1c(N)c(C(=O)CSc2nc(C3CC3)n(-c3ccccc3)n2)c(=O)[nH]c1=O	3	-2	-2	24*	1	16	NR2E3 ag confirm=-16;PPARg-NCOR2 ctr=-3
CCN(CC)CCNC(=O)c1ccc(NCN2C(=O)NC(c3ccccc3)(c3ccccc3)C2=O)cc1	-7	.	1	.	.	.
FCCCOc1ccc(/C=N/OCc2ccc(Cl)cc2)cc1	1	-5	0	1	-9	42*
CCc1cccc(-n2c(C)cc(O)cc2=O)c1	6	.	1	.	.	.
Cc1ccc(C(=O)N(Cc2ccco2)c2c(N)n(Cc3ccccc3)c(=O)[nH]c2=O)cc1	1	-3	0	.	7	15
O=C(CSc1nc2ccccc2c(=O)n1-c1ccccc1Cl)Nc1cccc(S(=O)(=O)N2CCOCC2)c1	13	-3	-3	25*	-7	-2	NR2E3 ag confirm=-6;PPARg-NCOR2 ctr=-8

Screening results: PubChem, several laboratories
